Measured values from ChEMBL document CHEMBL3797041, “Discovery of potent, reversible MetAP2 inhibitors via fragment based drug discovery and structure based drug design-Part 2” (Bioorg Med Chem Lett, 2016).

Key:
[1] = molecular target: T1, Cytochrome P450 1A2 (Homo sapiens, UniProt P05177); test: Inhibition of human CYP1A2 expressed in Escherichia coli DH5alpha; type: ADME
T1 sequence (P05177 whole entry): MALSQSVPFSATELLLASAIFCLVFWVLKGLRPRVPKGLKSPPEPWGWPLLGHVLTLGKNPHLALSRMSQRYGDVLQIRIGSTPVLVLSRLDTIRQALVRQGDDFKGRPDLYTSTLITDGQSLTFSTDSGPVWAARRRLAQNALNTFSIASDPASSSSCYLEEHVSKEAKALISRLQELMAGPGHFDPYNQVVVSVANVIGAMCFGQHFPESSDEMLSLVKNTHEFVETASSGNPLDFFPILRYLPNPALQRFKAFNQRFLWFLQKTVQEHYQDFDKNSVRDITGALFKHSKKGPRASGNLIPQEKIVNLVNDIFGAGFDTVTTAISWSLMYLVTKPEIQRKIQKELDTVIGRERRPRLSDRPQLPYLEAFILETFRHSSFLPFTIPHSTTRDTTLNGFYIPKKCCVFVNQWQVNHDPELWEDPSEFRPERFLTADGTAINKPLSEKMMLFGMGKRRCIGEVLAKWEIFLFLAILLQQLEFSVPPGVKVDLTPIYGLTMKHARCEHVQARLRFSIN

[2] = test system: Mus musculus; test: Antiobesity in diet-induced obese mouse model assessed as decrease in body weight at 30 mg/kg, po qd for 7 days relative to control; type: functional; conditions: 168 h
Outline: (§1)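 DIO mice were dosed by oral gavage once daily for 7 days, with a vehicle-dosed cohort as the comparator. Body weight was read relative to the vehicle group, and food intake and activity levels were monitored in dosed and vehicle cohorts. In some studies, animals were first acclimated to gavage for a few weeks, until their weights stopped changing, before dosing began.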

[3] = test system: Mus musculus; test: Toxicity in diet-induced obese mouse model assessed as effect on activity levels at 30 mg/kg, po qd for 7 days; type: organism-based; conditions: in vivo, 168 h; outline: as §1
[4] = Oral bioavailability in Sprague-Dawley rat at 2.9 mg/kg; type: ADME, organism-based; conditions: in vivo
[5] = test system: Mus musculus; test: Toxicity in diet-induced obese mouse model assessed as effect on food intake at 30 mg/kg, po qd for 7 days; type: organism-based; conditions: in vivo, 168 h; outline: as §1
[6] = AUC in Sprague-Dawley rat at 2.9 mg/kg, po; type: ADME, organism-based; conditions: in vivo
[7] = Clearance in Sprague-Dawley rat at 2.9 mg/kg, po; type: ADME, organism-based; conditions: in vivo
[8] = Half life in Sprague-Dawley rat at 2.9 mg/kg, po; type: ADME, organism-based; conditions: in vivo
[9] = test system: Rattus norvegicus; test: Volume of distribution in Sprague-Dawley rat at 2.9 mg/kg, po; type: ADME, organism-based; conditions: in vivo

Row | Structure (SMILES) | IC50 [1] | other results
1 | O=C(NCCO)c1ccc(-n2c3ccc(F)cc3c3[nH]ncc32)cc1 | 7.94 µM | 
2 | Fc1ccc2c(c1)c1[nH]ncc1n2-c1cccnc1 | 0.126 µM | 
3 | Cc1nc2[nH]cnc2cc1-n1c2ccc(F)cc2c2[nH]ncc21 | 3.16 µM | inhibition in vivo at 30 mg/kg [2]: 4%; Activity [3]: Non-toxic; bioavailability [4]: 70%; Activity [5]: Non-toxic; AUC [6]: 2240 ng·h/mL; CL/F [7]: 17.2 mL/min/kg; half-life [8]: 360 min; Vd [9]: 1597 mL/kg
4 | Cc1c(-n2c3ccc(F)cc3c3[nH]ncc32)cnc2[nH]cnc12 | > 50.1 µM | 
5 | Clc1ccc2c3[nH]ncc3n(-c3cccnc3)c2c1 | 0.0631 µM | 
6 | Fc1cc2c3[nH]ncc3n(-c3cccnc3)c2cc1F | 0.0501 µM | 
7 | Cc1cc(C(=O)NCCO)ccc1-n1c2ccc(F)cc2c2[nH]ncc21 | 7.94 µM | 
8 | Cc1nc2c(cc1-n1c3ccc(F)cc3c3[nH]ncc31)ncn2C | 20 µM | 
9 | Nc1ncc(-n2c3ccc(F)cc3c3[nH]ncc32)cc1Cl | 0.158 µM | 
